Sampled rows, rich in hits. Any-hit rate of the full collection: about 2%.
Hep lipid drop – inhibitors of hepatocyte lipid droplet formation, primary screen, imaging, high-throughput imaging, BODIPY stain. AML12 mouse hepatocytes, oleate lipid droplets. inhibition, % at 6.5 µM. 240,000 tested, 0.4% active;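 active means lipid droplet intensity inhibited by at least 50%, with more than 500 cells counted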
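Assay system: AML12 mouse liver cells | Compound dosing: One dose, 6.5 µM compound | Read-out basis: Droplet intensity reduction, % inhibition | Measured by: Fluorescence imaging, 20x objective, two fields per well | Schedule: Overnight treatment with compound plus oleate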
Arrestin-AP2 inh – inhibitors of beta-arrestin/AP2 binding, primary screen, biochemical, GPCR trafficking, flow cytometry. beta-arrestin 1 C-terminal peptide binding to AP2 beta2-adaptin appendage (human). AID 504490, 2011. inhibition, % at 10 µM. 340,000 tested, 0.31% active. FITC-arrestin peptide / GST-AP2 beads; AP2 beta2 appendage carries R879A mutation;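 active means inhibition above a set limit, near 3 SD of compounds lacking own fluorescence, cut at about 54% in these data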;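 further: plate controls were DMSO wells for no effect and 5 µM unlabelled arrestin peptide for full effect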
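System: GST-AP2 R879A glutathione beads. Medium: PBS with 0.05% Tween 20 and 0.1% BSA. Also added: FITC-arrestin peptide, 50 nM. Incubation: 12 min plus 1 h, RT. Measured by: high-throughput flow cytometry of beads, ex 488, em 535 nm. Evaluation: percent drop in bead-associated FITC signal.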
NTR1 ag – agonists of human NTR1, primary screen, imaging, U2OS cells, beta-arrestin-GFP, high content. Neurotensin receptor type 1 (Homo sapiens), P30989. NTR1-U2OS beta-arrestin-GFP spot imaging, agonist mode. activation, % at 20 µM. 330,000 tested, 0.17% active. AID 493036, 2011;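 active means activation at or above 40% of the spot to cytoplasm intensity ratio, with at least 20 cells analyzed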;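 further: 0% = DMSO without peptide and 100% = 100 nM NTR1 peptide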
Target sequence (P30989 whole entry, looked up): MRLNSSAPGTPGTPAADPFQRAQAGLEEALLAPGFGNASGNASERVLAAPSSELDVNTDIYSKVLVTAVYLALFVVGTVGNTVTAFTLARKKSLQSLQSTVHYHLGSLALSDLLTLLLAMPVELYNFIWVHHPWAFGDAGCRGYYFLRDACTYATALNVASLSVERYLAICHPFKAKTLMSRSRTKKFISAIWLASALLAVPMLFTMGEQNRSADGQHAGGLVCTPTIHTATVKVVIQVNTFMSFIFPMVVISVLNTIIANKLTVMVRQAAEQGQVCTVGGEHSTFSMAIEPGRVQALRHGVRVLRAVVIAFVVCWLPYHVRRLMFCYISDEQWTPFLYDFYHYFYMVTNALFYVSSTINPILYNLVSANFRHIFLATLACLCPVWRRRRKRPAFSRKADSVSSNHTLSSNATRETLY
GRK2 inh – compounds blocking aptamer binding on GRK2 – biochemical, human GRK2, bead flow cytometry, HTS, primary screen; Beta-adrenergic receptor kinase 1 (Homo sapiens), P25098; FAM-aptamer displacement from GRK2; inhibition of aptamer binding, % at 10 µM; 330,000 tested, 0.59% active;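 active means inhibition of aptamer binding above 40%, roughly 3 SD of noise, on plates passing a quality check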;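 further: median bead fluorescence of bound FAM aptamer so fluorescent compounds give negative values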
H9c2 TAG inh – inhibitors of triacylglycerol accumulation, primary screen, cell-based, uHTS, fluorescence, H9c2 | H9c2 cells, Nile Red lipid (TAG) fluorescence; cells loaded with 200 µM oleic acid | inhibition, % at 12.5 µM | 230,000 tested, 0.66% active | AID 651582, 2012;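 active means pattern-corrected inhibition of lipid staining of at least 50% with the nuclear-stain viability signal not falling by more than 50%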;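 further: 0% = DMSO wells and 100% = triacsin C control wells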
Beta2AR agonist – beta2AR agonists driving receptor internalization, primary screen, cell-based, FAP fluorogen, flow cytometry | Am2.2-beta2AR cells | response, % (test concentration not listed) | 340,000 tested, 0.43% active | Beta-2 adrenergic receptor (Homo sapiens), P07550;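 active means response above a set limit, near 3 SD of response in nonfluorescent compounds, cut at about 42% in these data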
Arr-AP2 CP1 – inhibitors of arrestin peptide binding to AP2, confirmation, biochemical, cherry pick 1, flow cytometry beads; inhibition, % at 10 µM; GST-AP2 beads, FITC arrestin peptide binding; GST-fused beta2-adaptin appendage, R879A mutant; 1,300 tested, 2% active; shares compounds with Arrestin-AP2 inh;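 active means inhibition above a set limit, roughly 3 SD of non-fluorescent compound noise, cut at about 38% in these data; inactive means inhibition at or below that limit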;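 further: loss of bead fluorescence from 50 nM FITC arrestin peptide bound to appendage; 0% = negative control wells and 100% = excess unlabelled arrestin peptide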
GST-FITC bead – GST-fluorescein capture on glutathione beads, confirmation, artefact control for arrestin-AP2 inhibitor project, biochemical, cherry pick 1, flow cytometry; shares compounds with Arrestin-AP2 inh; GST-fluorescein binding to GSH beads, fluorescence, counter-screen; inhibition, % at 10 µM; 1,300 tested, 2% active;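 active means inhibition above 50%, about 3 SD of the inhibition seen with non-fluorescent compounds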;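 further: fluorescein maleimide labelled GST captured on 4 micron glutathione beads; higher means more loss of bead fluorescence from quenching or blocked binding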
Starred values were filed as active, the others as inactive; i = inactive; . = no result given.

SMILES	Hep lipid drop	Arrestin-AP2 inh	NTR1 ag	GRK2 inh	H9c2 TAG inh	Beta2AR agonist	Arr-AP2 CP1	GST-FITC bead
CCC(C)NC(=O)c1ccc2c(c1)N(Cc1ccccc1)C(=O)CS2 (configuration not stated)	3	56*	1	0	-15	-6	-2	-5
CN(C)c1ccc(/C=N\Nc2nc(-c3ccccc3)cc(=O)[nH]2)cc1	2	102*	4	0	.	-4	-2	-2
CC(C)CNC(=O)C1(C)CCCN1Cc1ccc(S(C)(=O)=O)cc1 (configuration not stated)	.	.	.	.	4	.	.	.
COc1ccc(-n2c(SCCNCCO)nc3sc4c(c3c2=O)CCCC4)cc1	-19	22	5	0	.	26	.	.
O=[N+]([O-])c1ccc(NC(=S)N2CCN(S(=O)(=O)c3ccccc3)CC2)cc1	-5	71*	1	0	.	14	-14	-9
O=C1CCCC/C1=N\Nc1ccc(OCc2ccccc2)cc1	10	98*	-1	4	9	3	-2	22
CCn1ncc(Br)c1C(=O)NC1CCCCCCC1	23	60*	0	3	-5	-5	-3	-8
Cc1[nH]c2ccccc2c1-c1csc(NC(=O)CN2CCOCC2)n1	-15	57*	1	0	1	-8	-2	5
O=[N+]([O-])c1ccc2nc(SCc3cn4ccccc4n3)[nH]c2c1	-2	-5	-1	0	.	-12	.	.
CCN1/C(=C/c2ccc3cc(C)ccc3[n+]2C)Sc2ccc3sccc3c21	-88	78*	.	.	.	i	68*	43
CC12CCC(=O)N1C(C(=O)Nc1nnc(SCc3ccc(F)cc3)s1)CS2 (configuration not stated)	-11	-5	2	1	1	0	.	.
CCn1nc(NS(=O)(=O)c2cccc3nonc23)c2cc3ccc(C)cc3nc21	8	68*	0	3	.	7	-2	8
COc1cccc(-c2nnc(SC(C(=O)c3c[nH]c4ccccc34)c3ccccc3)n2C)c1 (configuration not stated)	8	98*	5	14	6	-2	11	6
Cc1c(C(=O)Nc2ccc(C(=O)O)cc2)cnn1C	.	58*	-1	1	11	16	-6	-1
O=C(CN1C(=O)CS/C1=C\c1nc(-c2ccc(Cl)cc2)cs1)Nc1cccnc1Cl	-7	61*	7	0	-5	8	9	2
Cc1cc(C)cc(NC(=O)c2ccc(NC(=O)c3ccco3)cc2)c1	2	2	1	0	-27	0	.	.
COCC(C)n1c(SCC(=O)NC(=O)Cc2ccccc2)nc2ccccc2c1=O (configuration not stated)	.	-4	2	0	-1	-3	.	.
CC(=O)n1cc(Nc2ccc([N+](=O)[O-])cc2)c2ccccc21	6	15	1	0	19	0	.	.
CCCCNC(=O)COc1ccccc1C(=O)c1cc(C#N)c(=O)n(CCOC)c1	-22	-6	0	2	.	-10	.	.
Cc1ccc(CN(C(=O)c2ccccc2C)C2CCS(=O)(=O)C2)o1 (configuration not stated)	-2	56*	0	1	-10	5	3	7
COC(=O)c1cccc(Cn2c(Cl)c(/C=N/NC(=O)c3ccco3)sc2=O)c1	9	57*	0	2	.	12	-8	7
CC(C)NC(=O)C1Cc2c(-c3ccccc3Oc3ccccc3)ccnc2O1 (configuration not stated)	.	.	.	.	7	.	.	.
COc1ccc(-c2ccc3[nH]c4c(c3c2)CCN2C[C@@H]([C@H](C)O)[C@@H](N(C)C(=O)Nc3cc(Cl)cc(Cl)c3)C[C@@H]42)cc1	.	.	.	.	28	.	.	.
O=C(Cc1ccccc1[N+](=O)[O-])N1CCN(c2ccccc2F)CC1	2	61*	-3	1	-3	8	1	4
COc1ccc(NC(=O)CCCn2c(=S)[nH]c3ccccc3c2=O)cc1	4	2	-1	0	18	-9	.	.
SMILES	Hep lipid drop	Arrestin-AP2 inh	NTR1 ag	GRK2 inh	H9c2 TAG inh	Beta2AR agonist	Arr-AP2 CP1	GST-FITC bead
O=C(NCC(=O)N1CCOCC1)c1ccccc1	2	23	0	1	.	-1	.	.
Cc1cccc(C)c1NC(=O)c1csc([C@@H]2O[C@H](CO)[C@H](O)[C@H](O)[C@H]2O)n1	.	.	.	.	38	.	.	.
O=C(Nc1ccc(N2CCCCC2)c(Cl)c1)c1cccnc1	.	3	-1	18	-17	-3	.	.
CCOC(=O)Cn1c(=O)oc2cc(S(=O)(=O)Nc3cc(OCC)ccc3OCC)ccc21	.	57*	-1	0	.	2	2	-7
COC(=O)c1ccc(C(=O)Nc2ccc(C(C)C)cc2N)cc1	8	57*	1	1	7	3	15	-2
COc1cccc(-n2c(-c3ccco3)nc3nc4ccccc4nc32)c1	9	75*	0	0	.	-1	65*	174*
C=CCN1C(=O)c2ccc(C(=O)N3CCN(S(=O)(=O)c4cccc(F)c4)CC3)cc2C1=O	.	66*	1	5	-2	-2	5	-10
Cc1ccc(NC(=O)c2ncn(CCCN[C@H](C)c3cccc4ccccc34)n2)cc1C	.	1	.	.	-6	29	.	.
COc1cc(OC)cc(C(=O)O/N=C(\N)c2ccccn2)c1	22	55*	1	2	2	7	-5	-5
CCN1C(c2ccccc2)=C(c2ccccc2)S/C1=C\C=C1/SC(=S)N(C)C1=O	.	75*	-1	33	.	-15	18	43
O=C(CN(Cc1cccs1)S(=O)(=O)c1ccc(S(=O)(=O)N2CCCCC2)cc1)Nc1ccccc1	-15	102*	3	2	.	0	-2	3
CN1CCN(c2ccc([N+](=O)[O-])cc2C(=O)c2ccc(Br)cc2)CC1	.	4	7	0	.	-7	.	.
CCOc1cc(N2CCOCC2)c(OCC)cc1NC(=O)Cn1cnnn1	.	-2	-1	0	5	4	.	.
